In PMC12716021 (Chemistry & Biodiversity, 2025) one finds IC50 data, which are given here for one compound.

One experiment in a line: NO scavenging activity. The following applies: read-out: IC50 NO; in vitro; standard gallic acid. Summed up:
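Sodium nitroprusside (10 mM, in sodium phosphate buffer pH 7.4) added to test compound ([…]) or distilled water as control, then incubated at 37°C for 2 h. Griess reagent added, and A540 read. NO scavenging % = (1 − A compound/A control) × 100.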

Experiment [1] in a line: Ferric reducing antioxidant power. The following applies: read-out: IC50 FRAP; in vitro; standard gallic acid.
A short description of experiment [2]: DPPH radical scavenging activity. The following applies: read-out: IC50 DPPH; in vitro; standard gallic acid.

Molecules are shown by their SMILES.

As a reminder, the IC50 is the concentration that gives 50% inhibition. For the compound `O=C(O)c1cc(O)c(O)c(O)c1` [Gallic acid], the 50% inhibitory concentration (IC50) in “NO scavenging activity” was 78.5 µM; in experiment [1], 117 µM; in experiment [2], 105 µM.
